# Screens (PubChem)
# TbMetRS inhib: T. brucei MetRS inhibitors, primary screen, biochemical, luminescence; purified T. brucei MetRS, ATP depletion, Kinase-Glo luminescence; inhibition, % at 11.9 µM; 360,000 compounds, 0.4% hits; AID 624268, 2012;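 active means inhibition above a per-plate cutoff of the control wells' mean inhibition plus 3 SD, cut at about 5.5% in these data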;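 further: 0% = DMSO wells median and 100% = median of wells with control inhibitor compound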
#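 assay system = parasite MetRS enzyme | timing = 15 min preincubation, 2 h reaction, all 25 °C | evaluation = percent inhibition relative to median high and low control wells | medium = HEPES buffer containing pyrophosphatase, BSA, spermine, DTT | compound = single dose, 11.9 µM final nominal, 0.9% final DMSO | detection = Kinase-Glo luminescence, ATP depletion format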
# CHOP inhibitor: inhibitors of CHOP promoter induction, primary screen, cell-based, unfolded protein response, luciferase reporter. CHO-K1 CHOP-promoter luciferase, tunicamycin-induced, 15-18 h. inhibition, % at 10 µM. 220,000 compounds, 3.8% hits. AID 2732, 2010;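 active means compounds that reduced the stress-induced luciferase reporter signal by more than about 70% of percent inhibition, limit read from the data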;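 further: 0% = tunicamycin plus vehicle and 100% = wells without tunicamycin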
# V-ATPase pH: regulators of yeast V-ATPase proton pumping, primary screen, pHLuorin cytosolic pH fluorescence. AID 504577, 2011. response, % at 10 µM. S. cerevisiae. 350,000 compounds, 0.37% hits; in the data active means response mostly above about 7.3%, no sharp cut-off; inactive means mostly below about 5.4%; further: actives read high
# CHOP UPR activ: activators of apoptotic CHOP UPR arm, primary screen, cell-based, CHO-CHOP luciferase reporter, luminescence, uHTS; AID 449763, 2010; 330,000 compounds, 0.34% hits; activation, % at 10 µM; UPR activation; percent of tunicamycin response over DMSO baseline;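 active means at 10 µM dose, activation of 40% or more, normalized to positive control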;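 further: 100% = tunicamycin at 10 µg/mL and 0% = DMSO alone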
#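 System: CHO-CHOP luciferase reporter cell line; amount: 500 cells/well; buffer or medium: F12 medium containing 10% fetal bovine serum; incubation: 6 h compound exposure at 37 °C after overnight seeding; measured by: luciferase luminescence after 10 min with Steady-Glo reagent; evaluation: % reporter activation, DMSO baseline versus tunicamycin full activation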
# UPR XBP1 act: activators of adaptive XBP1 UPR arm, primary screen, cell-based, CHO-XBP1 luciferase reporter, luminescence, uHTS; activation, % at 20 µM; IRE1-XBP1 UPR activation; percent of tunicamycin response, DMSO as zero; 330,000 compounds, 0.33% hits; AID 463104, 2010;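 active means versus positive control, 20 µM dose yields 30% or more activation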;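 further: 100% = tunicamycin at 10 µg/mL and 0% = DMSO only wells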
#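 Assay system: IRE1-XBP1 luciferase reporter CHO line. Input: 1000 cells/well. Buffer or medium: F12 with 10% serum. Doses: 20 µM, 1% DMSO. Times: overnight seeding at 37 °C, 6 h compound treatment at 37 °C. Technique: Steady-Glo luciferase glow luminescence, 10 min after reagent addition.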
# CHOP confirm: retest of CHOP induction inhibitors, confirmation, cell-based; shares compounds with CHOP inhibitor; CHO-CHOP promoter luciferase reporter, tunicamycin-induced, luminescence; inhibition, % at 10 µM; 2,100 compounds, 45% hits; AID 504437, 2011;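 active means mean of three repeat readings of reporter signal inhibition above a set limit, cut at about 70% in these data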;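 further: 0% = tunicamycin plus vehicle and 100% = wells lacking tunicamycin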
# Active calls of the source: *; . = no result given; ! = not active in a repeat. The entries come from a sample that favours hits as a whole.
SMILES,TbMetRS inhib,CHOP inhibitor,V-ATPase pH,CHOP UPR activ,UPR XBP1 act,CHOP confirm
COC(=O)C1=C(c2ccc(F)cc2F)C[C@@H]2CC[C@H]1N2C(=O)N1CCC(C)CC1,-0.1,.,1.0,-0.1,-3.3,.
CCOC(=O)c1c(C)n(Cc2ccco2)c2ccc(OC)cc12,-0.1,45.4,8.4,-1.3,-5.6,.
CC1(C)C[C@H]2C=C(C=O)[C@]3(C=O)C[C@]3(C)[C@H]2C1,-0.2,109.2*,0.3,-9.2,-8.7,127.6*
O=C1NC(=O)N(Cc2ccco2)C(=O)/C1=C/C=C/c1ccco1,-0.1,107.8*,-3.4,0.1,-1.4,139.8*
O=c1[nH]c2ccccc2n1C1CCN(CCCC(c2ccc(F)cc2)c2ccc(F)cc2)CC1,-1.0,-0.3,-4.2,-2.7,-0.3,116.9*
C=C1C(=O)O[C@H]2C[C@@H](C)[C@@H]3C=CC(=O)[C@@]3(C)C[C@H]12,.,105.4*,.,7.3,-6.2,89.6*
CC1(C)CC(N(CCc2ccccc2)Cc2ccccc2)CCO1 (centres undefined),-0.3,-5.6,-4.8,-0.4,-3.1,.
Cc1ccc2c(c1)CC1(CN2C)C(=O)NC(=O)N(C(C)C)C1=O (centres undefined),0.9,35.4,-2.9,6.1,-2.4,.
CCC(C)N1C(=O)/C(=C\c2ccc(N3CCCCCC3)cc2)C(=O)NC1=S (centres undefined),-0.6,71.3*,-2.3,22.6,1.0,.
CCCN(CCC)[C@H]1CCc2c(F)ccc(O)c2C1,.,-4.2,.,.,.,.
CN1CCCC1CCOC(C)(c1ccccc1)c1ccc(Cl)cc1 (centres undefined),-0.7,1.2,0.6,.,.,.
CC1(C)NC(=S)C(C)(C)N1N=O,0.0,.,-0.3,.,.,.
C=C1C(=O)OC2CC(C)C3C=CC(=O)C3(C)C(O)C12 (centres undefined),-0.1,.,2.5,.,.,.
CCCCCCCn1c(=O)c(C(=O)Nc2cnccn2)c(O)c2ccccc21,-0.2,98.1*,0.9,19.4,-0.2,116.5*
Clc1ccc(CSC(Cn2ccnc2)c2ccc(Cl)cc2Cl)cc1 (centres undefined),-0.5,108.0*,0.7,1.1,-4.0,49.1
C[C@H]1CC[C@@H]2[C@@H](C)[C@H]3[C@H](C[C@H]4[C@@H]5CC=C6C[C@@H](O[C@@H]7O[C@H](CO)[C@H](O)[C@H](O[C@@H]8O[C@H](CO)[C@@H](O)[C@H](O)[C@H]8O)[C@H]7O[C@@H]7O[C@@H](C)[C@H](O)[C@@H](O)[C@H]7O)CC[C@]6(C)[C@H]5CC[C@]34C)N2C1,-0.6,106.4*,-3.6,-0.4,1.5,-62.4
C=C1C(=O)O[C@@H]2C[C@@H](C)[C@@H]3C4OC4C(=O)[C@@]3(C)[C@@H](O)[C@H]12 (some centres undefined),-0.1,106.8*,3.1,-4.6,-7.6,110.1*
O=c1[nH]c(CN2CCNCC2)nc2ccccc12,0.0,98.0*,3.8,0.5,-0.5,-83.8
O=C1NCN(c2ccccc2)C12CCNCC2,0.6,100.9*,-0.9,1.4,-0.4,9.9
CCOC(=O)c1c(C)n(Cc2ccco2)c2c1cc(O)c1ccccc12,0.0,100.7*,2.5,1.5,2.6,-49.4
O=C1NC(=O)N(c2ccc3c(c2)OCO3)C(=O)/C1=C/c1cccs1,-0.6,106.4*,1.4,15.5,12.7,-17.2
CCCCCn1c(=O)c(C(=O)Nc2cc(C)ccn2)c(O)c2ccccc21,-1.4,.,-3.7,11.9,3.7,.
C[C@@H]1CC2C3CC=C4C[C@@H](O)CC[C@]4(C)C3CC[C@]2(C)[C@H]1O (some centres undefined),0.0,.,-0.2,0.1,0.5,.
CCOC(=O)[C@]12Cc3cc(Cl)ccc3[C@H]1N(C1CCCCC1)C(=O)c1cc(OC)ccc12,-0.4,.,.,.,.,.
C/C=C(/C)C(=O)O[C@H]1C(C)=C2[C@H]([C@@H]1OC(=O)CCCCCCC)[C@@](C)(OC(C)=O)C[C@H](OC(=O)CCC)[C@@]1(O)[C@H]2OC(=O)[C@@]1(C)O,.,31.7,.,.,.,.
SMILES,TbMetRS inhib,CHOP inhibitor,V-ATPase pH,CHOP UPR activ,UPR XBP1 act,CHOP confirm
CCC1=Nc2cc(C(=O)N3CCC4(CC3)OCCO4)ccc2Sc2ccc(C)cc21,0.1,.,1.7,0.3,-4.4,.
Cc1ccc(N2C(=O)NC(=O)/C(=C\C=C\c3ccco3)C2=O)cc1,2.2,106.2*,-1.0,-1.1,-1.4,131.9*
Cc1ccc2c(c1)CC1(CN2C)C(=O)NC(=O)N(CCC2=CCCCC2)C1=O (centres undefined),0.1,107.2*,-3.6,3.4,-2.7,25.2
Clc1ccc(CO/N=C(\Cn2ccnc2)c2ccc(Cl)cc2Cl)c(Cl)c1,.,.,.,6.7,-7.2,.
Cc1ccc(/C=C2\C(=O)NC(=O)N(Cc3ccccc3Cl)C2=O)o1,0.6,105.0*,12.5,3.7,18.7,-28.0
CNc1ccc2oc(C[C@H]3O[C@@]4(CC[C@H]3C)O[C@H]([C@H](C)C(=O)c3ccc[nH]3)[C@H](C)C[C@H]4C)nc2c1C(=O)O,0.5,106.4*!,-1.6,7.0,25.5,128.6*
CC(C)OCCCNC(=O)c1c(N)n(Cc2cccs2)c2nc3ccccc3nc12,0.6,104.8*,-1.4,1.0,0.5,58.1
O=C1NCN(c2ccccc2)C12CCN(CC1COc3ccccc3O1)CC2 (centres undefined),.,-3.9,.,.,.,.
COCCNC(=O)c1c(N)n(CCC(C)C)c2nc3ccccc3nc12,0.5,67.7,1.0,0.2,2.4,.
Cc1ccc(N2C(=O)NC(=O)/C(=C\C=C\c3ccco3)C2=O)cc1C,-0.3,110.4*,-5.8,.,.,104.1*
CN1/C(=C\C=C\C2=[N+](C)c3ccc4ccccc4c3C2(C)C)C(C)(C)c2ccccc21,.,108.1*,.,-8.6,-6.2,125.0*
Cc1ccc(/C=C2\C(=O)NC(=O)N(CCc3ccc(F)cc3)C2=O)o1,-0.5,104.7*,0.0,0.0,1.0,-19.8
CC(C)(C)n1nnnc1C(CCc1ccccc1)N1CCC2(CC1)C(=O)NCN2c1ccccc1 (centres undefined),0.3,.,.,.,.,.
O=C(NCCN1CCC2(CC1)C(=O)NCN2c1cccc(F)c1)c1ccc2ccccc2c1,-0.1,.,.,.,.,.
O=C1CC(N2CCC(n3c(=O)[nH]c4ccccc43)CC2)C(=O)N1c1ccc(F)cc1 (centres undefined),-1.2,-9.3,-0.1,-1.7,2.1,.
CN1CCN(c2ccc3ccccc3n2)CC1,.,5.5,.,.,.,.
